# RORA act: activators of orphan receptor RORA, primary screen, cell-based, luminescence; activation, % at 10 µM; CHO-K1 Gal4-RORA LBD luciferase reporter; percent increase over mock-subtracted basal signal; Nuclear receptor ROR-alpha (Homo sapiens), P35398; 65,000 compounds, 1.5% hits;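 active = activation above the mean of all tested compounds plus 3 SD, cut at about 49% in these data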;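 note: 0% = DMSO-treated RORA cells and 100% = added signal equal to DMSO minus mock-transfected cells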
# Target sequence (P35398 whole entry, looked up, the tested form may be a part): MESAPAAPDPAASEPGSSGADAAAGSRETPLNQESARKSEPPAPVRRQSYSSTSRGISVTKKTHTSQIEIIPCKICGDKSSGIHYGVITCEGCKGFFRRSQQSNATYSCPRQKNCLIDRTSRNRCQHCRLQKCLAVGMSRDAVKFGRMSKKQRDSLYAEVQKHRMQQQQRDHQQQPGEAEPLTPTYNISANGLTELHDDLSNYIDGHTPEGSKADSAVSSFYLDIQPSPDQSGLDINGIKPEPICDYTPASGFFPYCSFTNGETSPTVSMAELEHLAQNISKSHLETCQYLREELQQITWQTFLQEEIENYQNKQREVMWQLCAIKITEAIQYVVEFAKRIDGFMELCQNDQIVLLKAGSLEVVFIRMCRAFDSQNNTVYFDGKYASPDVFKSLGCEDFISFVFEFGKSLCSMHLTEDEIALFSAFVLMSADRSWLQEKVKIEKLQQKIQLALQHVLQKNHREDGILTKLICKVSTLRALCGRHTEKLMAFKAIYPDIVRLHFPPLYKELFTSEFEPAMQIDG
# JNK3 blocker: JNK3 kinase activity inhibitors, primary screen, biochemical, human, purified enzyme | Mitogen-activated protein kinase 10 (Homo sapiens), P53779 | HTS | inhibition, % at 8 µM | 60,000 compounds, 0.61% hits | AID 746, 2007; in the data active = inhibition above about 17%;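 note: 0% = DMSO and 100% = reference inhibitor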
# PKA inh: inhibitors of human PKA kinase activity, primary screen, biochemical, ATP-depletion luminescence, Kemptide substrate; AID 524, 2006; 65,000 compounds, 0.1% hits; inhibition, % at 6 µM; PKA Kemptide phosphorylation, Kinase-Glo ATP luminescence; cAMP-dependent protein kinase catalytic subunit alpha (Homo sapiens), P17612;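 active = inhibition above the screen-wide mean inhibition plus 3 SD, cut at about 21% in these data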
# SF-1 act: activators of human SF-1, primary screen, cell-based, CHO-K1, Gal4-SF-1 LBD, luciferase luminescence. Steroidogenic factor 1 (Homo sapiens), Q13285. CHO-K1 Gal4-SF-1 LBD luciferase reporter; % increase over DMSO SF-1-specific signal. activation, % at 10 µM. 65,000 compounds, 1.9% hits. AID 522, 2006;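 active = activation above the mean activation of all tested compounds plus 3 SD, cut at about 50% in these data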
#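 material = CHO-K1 cells with Gal4–hSF-1 LBD chimera plus Gal4-driven luciferase | compound = 10 µM single point, 1% DMSO | incubation = 20 h compound exposure at 37 °C after 1 h cell settling | measured by = SteadyLite luciferase luminescence | evaluation = percent activation relative to DMSO median and mock-transfected background | control set = DMSO negative control and −SF1 background wells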
# MT1-MMP txn act: MT1-MMP promoter reporter activation – cell-based, luciferase luminescence, primary screen | HT1080 MT1-MMP promoter luciferase reporter, overnight; hits give high values | 86,000 compounds, 0.16% hits | activation factor at 10 µM | AID 750, 2007;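 active = activation factor of at least 2 for MT1-MMP transcription at 10 µM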
# ROCK2 inh: inhibitors of human ROCK2 kinase, primary screen, biochemical, high-throughput, luminescence. Rho-associated protein kinase 2 (Homo sapiens), O75116. purified ROCK2, Kinase-Glo ATP depletion luminescence. inhibition, % at 6 µM. 60,000 compounds, 0.35% hits;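 active = inhibition above the screen-wide mean inhibition plus 3 SD, cut at about 18% in these data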;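 note: plate controls were DMSO wells for no effect and Y-27632 control wells after no-enzyme background subtraction for full effect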
# An asterisk follows results filed as active; x = no result given. Sampled rows, rich in hits. Any-hit rate of the full collection: about 2.5%.
SMILES,RORA act,JNK3 blocker,PKA inh,SF-1 act,MT1-MMP txn act,ROCK2 inh
COc1ccc(C2=NOC(CN3C(=O)c4ccccc4S3(=O)=O)C2)cc1 (stereo not given),35,6,7,67*,1.2,5
COc1ccccc1-c1ccc(Nc2cccc(C(F)(F)F)c2)nn1,x,x,x,x,1.2,x
O=S(=O)(Cc1nc2ccccc2s1)c1ccccc1,50*,-3,-6,110*,1.6,-2
CC(=O)N1CC=CC1(CC(C)C)C(=O)O (stereo not given),x,x,x,x,0.9,x
Cc1c(C(=O)Nc2ccc(-n3cnnn3)cc2)oc2ccccc12,22,-1,-7,0,1.2,4
CCn1c(SCc2nc3ccccc3s2)nnc1-c1ccccc1,x,x,x,x,1.5,x
CC(=O)Nc1ccc(-c2cc3ccccc3o2)cc1,2,0,6,61*,1.1,8
O=C(c1ccco1)N1CCN(c2nc3ccsc3c(=O)s2)CC1,8,-3,-11,18,1.4,-5
c1ccc(-c2n[nH]c(-c3ccccn3)n2)nc1,24,2,-1,78*,1.2,-18
CCOC(=O)c1ccc(NC(=O)N2CCc3ccccc32)cc1,14,1,6,61*,1.4,-7
CS(=O)(=O)N(CC(=O)O)c1ccc(Oc2ccccc2)cc1,8,5,-6,-2,1.3,-9
CCC1=C2CC[C@H]3C(=O)NC(=O)[C@H]3[C@H]2[C@@]2(C)C(=NCC(=O)OC)OC(=O)N2C1=O,x,x,x,x,1.2,x
COCC(C)n1c(C)cc(C(=O)CN2C(=O)NC(Cc3c[nH]c4ccccc34)C2=O)c1C (stereo not given),x,x,x,x,1.2,x
Cn1cnc2cc(NC(=O)c3ccco3)ccc21,27,5,6,40,1,5
CS(=O)(=O)N1CCN(c2ccc(NC(=O)c3ccc(Br)o3)cc2)CC1,17,-15,0,56*,1.3,0
Cc1nn(C(C)C(=O)O)c(=O)c2c1sc1ccccc12 (stereo not given),-6,21*,2,2,1.2,0
O=C1CC(N(Cc2ccco2)C(=O)Nc2ccc(F)cc2)C(=O)N1c1ccc(F)cc1 (stereo not given),-28,0,5,-14,x,10
COC1(OC)N=C(N)C2(C#N)C(c3ccc4c(c3)OCO4)C12C#N (stereo not given),-9,20*,18,4,0.8,29*
O=C(Oc1ccccc1N1C(=O)CCC1=O)c1ccco1,4,5,1,-2,1.1,-4
Cc1ccc2cc3cc(C(=O)N4CCCCC4C)oc3nc2c1 (stereo not given),27,-1,0,65*,1,-2
CCOc1ccc(N2Cc3ccccc3C2)cc1,51*,5,3,62*,1.2,2
CC(=O)Nc1ccc(S(=O)(=O)N2CCC(n3cnc4cc(F)ccc43)CC2)cc1,-25,23*,1,-3,1.2,3
Cc1cc(C(=O)N2CCN(Cc3ccc4c(c3)OCO4)CC2)cs1,-4,5,2,2,1.1,1
Cc1ccc(-c2nc3cnccn3c2Nc2ccccc2)o1,49*,12,7,37,1,0
O=C(CSc1ncn[nH]1)Nc1nnc(-c2ccccc2)s1,56*,-3,-5,-16,1.3,-7
SMILES,RORA act,JNK3 blocker,PKA inh,SF-1 act,MT1-MMP txn act,ROCK2 inh
O=C(CCn1cnc2ccccc2c1=O)Nc1ccc(S(=O)(=O)N2CCCCC2)cc1,-9,20*,7,7,1.1,7
O=C(CN1C(=O)c2ccccc2S1(=O)=O)c1ccccc1,-50,3,9,-42,x,11
COc1ccc(Cn2c(C3CC3)nc3ccc(NC(C)=O)cc3c2=O)cc1,77*,8,0,58*,1.8,5
CCOC(=O)CSc1nc(-c2ccncc2)ccc1C#N,16,3,4,80*,1.1,15
Cc1ccc(-n2ncc3c(N4CCCC4)ncnc32)c(C)c1,29,-10,2,66*,1.7,-9
CN(CC(=O)N1CCN(C2CCCCC2)CC1)S(=O)(=O)c1cccc2nsnc12,-6,4,3,-2,1.2,-3
O=C(Cn1ccc2ccccc2c1=O)NCCC(=O)NC1CCN(Cc2ccccc2)CC1,0,6,6,-11,1.1,4
O=C(Nc1ccon1)c1cc2c(s1)CCCC2,42,2,-2,38,0.6,-5
c1ccc(CCCc2nc(-c3ccccn3)no2)cc1,50*,2,8,57*,1.1,3
C=C(C)CSc1nc2nc(C)c(Br)cc2[nH]1,x,x,x,x,1.4,x
CCOC(=O)c1c(C)n(C)c2c(C)cc(O)c(OC(=O)CC)c12,0,-4,6,12,1,4
CCCSc1nnc2nc3c(nn12)c1ccccc1n3C,-5,-8,3,-1,1.1,5
CC1CN(C(=O)CSc2nnc3c(Cl)cc(Cl)cn23)CC(C)O1 (stereo not given),x,x,x,x,1.1,x
Nc1nc(-c2ccccc2)cc(N2CCCCC2)n1,47,-2,8,75*,0.6,6
CNc1nc(N2CCc3ccccc32)ncc1F,41,-4,-1,75*,1.5,-1
COc1ccc(NC(=O)c2cc(-c3ccccc3OC)on2)cc1,49*,1,8,12,1.1,4
COc1cc2c(cc1NC(=O)COC(=O)Cn1cnc3ccccc31)oc1ccccc12,7,3,24*,28,1.7,0
CCCc1cc2c(=O)c(-c3ccccn3)coc2cc1OC,54*,3,12,76*,1.6,3
Nc1nonc1-c1noc(N2CCCCC2)n1,26,2,5,54*,1.4,8
Cc1cc(C(=O)Nc2c(F)cc(F)cc2Br)c(C)o1,-18,3,8,7,1.1,5
CCCCNC(=O)C1CCN(Cc2ccc(OCc3ccccc3)cc2)CC1,x,x,x,x,2*,x
CCOC(=O)C1=NNC2C(=O)N(C3CCCCC3)C(=O)C12 (stereo not given),x,x,x,x,1.1,x
CCOc1ccc(NC(=O)c2cc3n(n2)C(C(F)(F)F)CC(c2ccco2)N3)cc1 (stereo not given),60*,6,-2,18,1,3

# Bioassay records deposited in PubChem BioAssay by several laboratories.
